Source: ChEMBL document CHEMBL1130413, “Novel 3'-C/N-substituted 2',3'-beta-D-dideoxynucleosides as potential chemotherapeutic agents. 1. Thymidine derivatives: synthesis, structure, and broad spectrum antiviral properties” (J Med Chem, 1997)
Values after ≈ are worked out from the molar mass of the structure shown.

Experiments:
FM3A [1] = assay: EC50 is the cytotoxic concentration of compound required to reduce FM3A/TK- (Thymidine kinase deficient murine mammary carcinoma cells) cell viability by 50%.; type: functional, cell-based; conditions: Mus musculus
Procedure, shortened: (§1)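 Murine L1210 or FM3A-derived cells seeded at 5 × 10^5 cells/mL with varying compound concentrations. Incubated 2 days at 37 °C in humidified CO2. Viable cells counted with a Coulter counter. Value is the concentration reducing viable cell number by 50%.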

E6SM [2] = assay: 50% Minimum inhibitory concentration which is required to reduce cytopathogenicity induced by (G) strain of HSV-2 virus on human E6SM cells.; type: functional
Procedure, shortened: (§2)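 Confluent cell monolayers infected with 100 CCID50 virus and left 1 h for adsorption. Residual virus then removed and compound added at serial dilutions (400, 200, 100 ... µg/mL). Value is the concentration giving 50% reduction of CPE.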

HEL [3] = assay: 50% Minimum inhibitory concentration which is required to reduce cytopathogenicity induced by (Lyons) strain of HSV-2 virus on human embryonic HEL cells.; type: functional; procedure, shortened: as §2
[4] = Minimum cytotoxic concentration which causes microscopically detectable alteration of normal cell morphology after 2 days of incubation.; type: functional; conditions: 48 h
Procedure, shortened: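 Uninfected E6SM cells exposed to compound for 2 days. Minimum concentration giving a microscopically detectable change in normal cell morphology recorded.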

CEM-TK(-) [5] = assay: Cytotoxic concentration which is required to reduce CEM/TK- cell viability by 50%.; type: functional; conditions: Homo sapiens
E6SM [6] = assay: 50% Minimum inhibitory concentration which is required to reduce cytopathogenicity induced by (F) strain of HSV-1 virus on human E6SM cells.; type: functional; procedure, shortened: as §2
[7] = Selectivity index of HIV-1 and HIV-2 with respect to CEM cells; type: functional, CCRF-CEM
Procedure, shortened: (§3)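 Selectivity index calculated as average CC50 divided by average EC50. Each average comes from two independent experiments, using HIV-1 (IIIB) and HIV-2 (ROD) in CEM or MT-4 cells.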

HEL [8] = assay: 50% Minimum inhibitory concentration which is required to reduce cytopathogenicity induced by TK-(B2006) strain of HSV-1 virus on human embryonic HEL cells.; type: functional; procedure, shortened: as §2
MT4 [9] = assay: 50% effective concentration of compound which is required to protect human MT-4 cells against cytopathogenicity of HIV-2.; type: functional, cell-based
E6SM [10] = assay: 50% Minimum inhibitory concentration which is required to reduce cytopathogenicity induced by (Lyons) strain of HSV-2 virus on human E6SM cells.; type: functional; procedure, shortened: as §2
CCRF-CEM [11] = assay: Cytotoxic concentration which is required to reduce human CEM cell viability by 50%.; type: functional
Procedure, shortened: (§4)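 Human CEM or Molt-4 cells seeded at 7.5 × 10^5 cells/mL with varying compound concentrations. Incubated 3 days at 37 °C in humidified CO2. Viable cells counted with a Coulter counter. Value is the concentration reducing viable cell number by 50%.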

L1210 = assay: EC50 is the cytotoxic concentration of compound required to reduce L1210 (murine leukemia cells) cell viability by 50%.; type: functional, cell-based; conditions: Mus musculus; procedure, shortened: as §1
HEL [12] = assay: 50% Minimum inhibitory concentration which is required to reduce cytopathogenicity induced by (Mc Intyre) strain of HSV-1 virus on human embryonic HEL cells.; type: functional; procedure, shortened: as §2
MT4 [13] = assay: Cytotoxic concentration which is required to reduce human MT-4 cell viability by 50%.; type: functional
HEL [14] = assay: 50% Minimum inhibitory concentration which is required to reduce cytopathogenicity induced by (KOS) strain of HSV-1 virus on human embryonic HEL cells.; type: functional; procedure, shortened: as §2
HEL [15] = assay: 50% Minimum inhibitory concentration which is required to reduce cytopathogenicity induced by (G) strain of HSV-2 virus on human embryonic HEL cells.; type: functional; procedure, shortened: as §2
FM3A [16] = assay: EC50 is the cytotoxic concentration of compound required to reduce FM3A (murine mammary carcinoma cells) cell viability by 50%.; type: functional, cell-based; conditions: Mus musculus; procedure, shortened: as §1
E6SM [17] = assay: 50% Minimum inhibitory concentration which is required to reduce cytopathogenicity induced by (196) strain of HSV-2 virus on human E6SM cells.; type: functional; procedure, shortened: as §2
MT4 [18] = assay: 50% effective concentration of compound which is required to protect human MT-4 cells against cytopathogenicity of HIV-1.; type: functional, cell-based
FM3A [19] = assay: EC50 is the cytotoxic concentration of compound required to reduce FM3A/TK- HSV-1TK+ cell viability by 50%.; type: functional, cell-based; conditions: Mus musculus; procedure, shortened: as §1
E6SM [20] = assay: 50% Minimum inhibitory concentration which is required to reduce cytopathogenicity induced by TK-(B2006) strain of HSV-1 virus on human E6SM cells.; type: functional; procedure, shortened: as §2
CCRF-CEM [21] = assay: 50% effective concentration of compound which is required to protect human CEM cells against HIV-1 induced giant cell formation.; type: functional, cell-based
Procedure, shortened: (§5)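 CEM cells at 250000–300000 cells/mL infected with HIV-1 (IIIB) or HIV-2 (ROD) at 100 CCID50/mL. Infected cells mixed with serial compound dilutions and incubated 4 days at 37 °C. Syncytium (giant cell) formation then scored. Values averaged over two independent experiments.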

E6SM [22] = assay: 50% Minimum inhibitory concentration which is required to reduce cytopathogenicity induced by (KOS) strain of HSV-1 virus on human E6SM cells.; type: functional; procedure, shortened: as §2
CCRF-CEM [23] = assay: 50% effective concentration of compound which is required to protect human CEM cells against HIV-2 induced giant cell formation.; type: functional, cell-based; procedure, shortened: as §5
MOLT-4 = assay: EC50 is the cytotoxic concentration of compound required to reduce Molt4/C8 (human T-lymphocyte) cell viability by 50%.; type: functional, cell-based; procedure, shortened: as §4
E6SM [24] = assay: 50% Minimum inhibitory concentration which is required to reduce cytopathogenicity induced by (Mc Intyre) strain of HSV-1 virus on human E6SM cells.; type: functional; procedure, shortened: as §2
CEM-TK(-) [25] = assay: 50% effective concentration of compound which is required to protect Thymidine kinase deficient human CEM (CEM/TK-) cells against HIV-2.; type: functional, cell-based
HEL [26] = assay: 50% Minimum inhibitory concentration which is required to reduce cytopathogenicity induced by (OKA) strain of Varicella Zoster virus on human embryonic HEL cells.; type: functional
[27] = Selectivity index of HIV-1 and HIV-2 with respect to MT-4 cells; type: functional, MT4; procedure, shortened: as §3
E6SM [28] = assay: 50% Minimum inhibitory concentration which is required to reduce cytopathogenicity induced by Vaccinia virus (VV) on human E6SM cells.; type: functional; procedure, shortened: as §2

CC(=O)O/N=C1/C[C@H](n2cc(C)c(=O)[nH]c2=O)O[C@@H]1CO.CC(=O)O/N=C1\C[C@H](n2cc(C)c(=O)[nH]c2=O)O[C@@H]1CO (racemic)
EC50 (FM3A [1]): > 200 µg/mL | MIC (E6SM [2]): 1 µg/mL | MIC (HEL [3]): 2 µg/mL | MCC [4]: 400 µg/mL | CC50 (CEM-TK(-) [5]): > 200 µg/mL | MIC (E6SM [6]): 5 µg/mL | Selectivity index [7]: 130 | MIC (HEL [8]): > 5 µg/mL | EC50 (MT4 [9]): 0.05 µg/mL | MIC (E6SM [10]): 4 µg/mL | CC50 (CCRF-CEM [11]): 104 µg/mL | EC50 (L1210): 19 µg/mL | MIC (HEL [12]): 2.7 µg/mL | CC50 (MT4 [13]): 7.1 µg/mL | MIC (HEL [14]): 3.8 µg/mL | MIC (HEL [15]): 2.8 µg/mL | EC50 (FM3A [16]): > 200 µg/mL | MIC (E6SM [17]): 70 µg/mL | EC50 (MT4 [18]): 0.05 µg/mL | EC50 (FM3A [19]): > 200 µg/mL | MIC (E6SM [20]): > 200 µg/mL | EC50 (CCRF-CEM [21]): 1 µg/mL | MIC (E6SM [22]): 0.9 µg/mL | EC50 (CCRF-CEM [23]): 0.8 µg/mL | EC50 (MOLT-4): 14 µg/mL | MIC (E6SM [24]): 2 µg/mL | EC50 (CEM-TK(-) [25]): > 20 µg/mL | MIC (HEL [26]): 20 µg/mL | Selectivity index [27]: 182 | MIC (E6SM [28]): 70 µg/mL

CO/N=C1/C[C@H](n2cc(C)c(=O)[nH]c2=O)O[C@@H]1CO.CO/N=C1\C[C@H](n2cc(C)c(=O)[nH]c2=O)O[C@@H]1CO
EC50 (FM3A [1]): > 200 µg/mL | MIC (E6SM [2]): > 200 µg/mL | MIC (HEL [3]): 35 µg/mL | MCC [4]: > 200 µg/mL | CC50 (CEM-TK(-) [5]): > 200 µg/mL | MIC (E6SM [6]): > 200 µg/mL | Selectivity index [7]: 8 | MIC (HEL [8]): > 50 µg/mL | EC50 (MT4 [9]): 4.6 µg/mL | MIC (E6SM [10]): > 200 µg/mL | CC50 (CCRF-CEM [11]): > 200 µg/mL | EC50 (L1210): 112 µg/mL | MIC (HEL [12]): > 50 µg/mL | CC50 (MT4 [13]): 182 µg/mL | MIC (HEL [14]): 50 µg/mL | MIC (HEL [15]): > 50 µg/mL | EC50 (FM3A [16]): > 200 µg/mL | MIC (E6SM [17]): > 200 µg/mL | EC50 (MT4 [18]): 3.3 µg/mL | EC50 (FM3A [19]): > 200 µg/mL | MIC (E6SM [20]): > 200 µg/mL | EC50 (CCRF-CEM [21]): 26 µg/mL | MIC (E6SM [22]): > 200 µg/mL | EC50 (CCRF-CEM [23]): 27 µg/mL | EC50 (MOLT-4): > 200 µg/mL | MIC (E6SM [24]): > 200 µg/mL | EC50 (CEM-TK(-) [25]): > 100 µg/mL | Selectivity index [27]: 64

Cc1cn(C2CC([N+](=O)[O-])C(CO)O2)c(=O)[nH]c1=O (centres undefined)
EC50 (FM3A [1]): > 200 µg/mL | MIC (E6SM [2]): > 200 µg/mL | MIC (HEL [3]): 25 µg/mL (≈ 92.2 µM) | MCC [4]: > 200 µg/mL | CC50 (CEM-TK(-) [5]): > 200 µg/mL | MIC (E6SM [6]): > 200 µg/mL | Selectivity index [7]: >1.7 | MIC (HEL [8]): > 50 µg/mL | EC50 (MT4 [9]): 2.2 µg/mL (≈ 8.11 µM) | MIC (E6SM [10]): > 200 µg/mL | CC50 (CCRF-CEM [11]): 168 µg/mL (≈ 619 µM) | EC50 (L1210): 58 µg/mL (≈ 214 µM) | MIC (HEL [12]): 20 µg/mL (≈ 73.7 µM) | CC50 (MT4 [13]): 93 µg/mL (≈ 343 µM) | MIC (HEL [14]): 5 µg/mL (≈ 18.4 µM) | MIC (HEL [15]): 20 µg/mL (≈ 73.7 µM) | EC50 (FM3A [16]): > 200 µg/mL | MIC (E6SM [17]): > 200 µg/mL | EC50 (MT4 [18]): 1 µg/mL (≈ 3.69 µM) | EC50 (FM3A [19]): > 200 µg/mL | MIC (E6SM [20]): > 200 µg/mL | EC50 (CCRF-CEM [21]): > 100 µg/mL | MIC (E6SM [22]): > 200 µg/mL | EC50 (CCRF-CEM [23]): 100 µg/mL (≈ 369 µM) | EC50 (MOLT-4): 70 µg/mL (≈ 258 µM) | MIC (E6SM [24]): > 200 µg/mL | EC50 (CEM-TK(-) [25]): > 100 µg/mL | Selectivity index [27]: 79

NC(=O)c1ncn([C@@H]2O[C@H](CO)[C@@H](O)[C@H]2O)n1 [RIBAVIRIN]
MIC (E6SM [2]): 50 µg/mL (≈ 205 µM) | MCC [4]: > 400 µg/mL | MIC (E6SM [6]): 80 µg/mL (≈ 328 µM) | MIC (E6SM [10]): 100 µg/mL (≈ 409 µM) | MIC (E6SM [17]): 150 µg/mL (≈ 614 µM) | MIC (E6SM [20]): 150 µg/mL (≈ 614 µM) | MIC (E6SM [22]): 60 µg/mL (≈ 246 µM) | MIC (E6SM [24]): 90 µg/mL (≈ 369 µM)
